From ChEMBL document CHEMBL2021883, “Amino acid, dipeptide and pseudodipeptide conjugates of ring-substituted 8-aminoquinolines: synthesis and evaluation of anti-infective, β-haematin inhibition and cytotoxic activities” (Eur J Med Chem, 2012)
≈ marks a conversion by molar mass, not a printed value. Calls of active or inactive are those of the source. Unless noted, no cut-off for these calls is given here.

Legend:
Plasmodium falciparum [1] = assay: Antimalarial activity against chloroquine-sensitive Plasmodium falciparum D6 assessed as plasmodial LDH activity; type: functional, organism-based
Plasmodium falciparum [2] = assay: Antimalarial activity against chloroquine-resistant Plasmodium falciparum W2 assessed as plasmodial LDH activity; type: functional, organism-based
Vero = assay: Cytotoxicity against african green monkey Vero cells upto 23.8 […] by neutral dye assay; type: cell-based, Chlorocebus sabaeus
Outline: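 Vero monkey kidney cells were exposed to compound up to a highest concentration of 23.8, with viability read by neutral red uptake.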

[3] = Inhibition of beta-hematin formation; type: functional
Leishmania donovani = assay: Antileishmanial activity against Leishmania donovani promastigote by Alamar Blue assay; type: functional, organism-based
[4] = Selectivity index, ratio of IC50 for african green monkey Vero cells to IC50 for chloroquine-sensitive Plasmodium falciparum D6; type: toxicity, cell-based; details: Vero cells versus Plasmodium falciparum D6, read-out: Ratio IC50
[5] = Selectivity index, ratio of IC50 for african green monkey Vero cells to IC50 for chloroquine-resistant Plasmodium falciparum W2; type: toxicity, cell-based; details: Vero cells versus Plasmodium falciparum W2, read-out: Ratio IC50
Plasmodium berghei [6] = assay: Antimalarial activity against Plasmodium berghei blood-schizont in mouse malaria model assessed as elimination of parasitemia at 100 mg/kg, po for 4 days for 4 days measured after 7 days; type: functional, organism-based; set-up: dose 100 mg/kg
Outline: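 P. berghei-infected mice, 6 per group, received compound orally once daily for 4 days at 10, 25, 50 or 100 mg/kg/day. "Active" meant all treated animals were parasitaemia-negative up to D+7. "Curative" meant complete parasite elimination with survival to D+60. Outcomes were recorded as cured/total.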

Plasmodium berghei [7] = assay: Antimalarial activity against Plasmodium berghei blood-schizont in mouse malaria model assessed as elimination of parasitemia at 100 mg/kg, po for 4 days for 4 days measured after 4 days; type: functional, organism-based; set-up: dose 100 mg/kg
Staphylococcus aureus [8] = assay: Antimicrobial activity against Staphylococcus aureus ATCC 29213 by CLSI method; type: functional, organism-based
Staphylococcus aureus [9] = assay: Antimicrobial activity against methicillin-resistant Staphylococcus aureus ATCC 43300 by CLSI method; type: functional, organism-based
[10] = test system: Mycobacterium intracellulare; assay: Antimicrobial activity against Mycobacterium intracellulare ATCC 23068 by Franzblau method; type: functional, organism-based
Escherichia coli [11] = assay: Antimicrobial activity against Escherichia coli ATCC 35218 by CLSI method; type: functional, organism-based
Pseudomonas aeruginosa = assay: Antimicrobial activity against Pseudomonas aeruginosa ATCC 27853 by CLSI method; type: functional, organism-based
Outline: (§1)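 Antibacterial testing used CLSI/NCCLS broth dilution for aerobically growing bacteria, with 20 as the highest test concentration.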

Aspergillus fumigatus = assay: Antifungal activity against Aspergillus fumigatus; type: functional, organism-based
Outline: (§2)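 Yeasts and A. fumigatus were tested by broth microdilution following the NCCLS antifungal standards. The highest test concentration was 20.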

Cryptococcus neoformans = assay: Antifungal activity against Cryptococcus neoformans; type: functional, organism-based; outline: as §2
Candida albicans [12] = assay: Antifungal activity against Candida albicans at 20 ug/ml; type: functional, organism-based
Outline: (§3)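 Broth dilution antifungal testing followed the NCCLS reference method for yeasts, with 20 as the highest test concentration. MIC was the lowest concentration with no detectable growth. MFC was the lowest concentration killing the organism.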

Candida albicans [13] = assay: Fungicidal activity against Candida albicans at 20 ug/ml; type: functional, organism-based; outline: as §3
Nakaseomyces glabratus = assay: Antifungal activity against Candida glabrata; type: functional, organism-based; outline: as §2
Pichia kudriavzevii [14] = assay: Antifungal activity against Candida krusei; type: functional, organism-based; outline: as §2
[15] = test system: Mycobacterium intracellulare; assay: Antimicrobial activity against Mycobacterium intracellulare ATCC 23068 at 20 ug/ml by Franzblau method; type: functional, organism-based
[16] = test system: Mycobacterium intracellulare; assay: Bactericidal activity against Mycobacterium intracellulare ATCC 23068 at 20 ug/ml by Franzblau method; type: functional, organism-based
Escherichia coli [17] = assay: Antimicrobial activity against Escherichia coli ATCC 35218 at 20 ug/ml by CLSI method; type: functional, organism-based; outline: as §1
Escherichia coli [18] = assay: Bactericidal activity against Escherichia coli ATCC 35218 at 20 ug/ml by CLSI method; type: functional, organism-based; outline: as §1
Staphylococcus aureus [19] = assay: Antimicrobial activity against methicillin-resistant Staphylococcus aureus ATCC 43300 at 20 ug/ml by CLSI method; type: functional, organism-based
Staphylococcus aureus [20] = assay: Bactericidal activity against methicillin-resistant Staphylococcus aureus ATCC 43300 at 20 ug/ml by CLSI method; type: functional, organism-based
Outline: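 MBC is the lowest concentration that kills the organism. 20 was the highest concentration tested.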

Pichia kudriavzevii [21] = assay: Antifungal activity against Candida krusei at 20 ug/ml; type: functional, organism-based; outline: as §3
Pichia kudriavzevii [22] = assay: Fungicidal activity against Candida krusei at 20 ug/ml; type: functional, organism-based; outline: as §3
[23] = Plasmodium falciparum, D6, read-out: IC50
[24] = Plasmodium falciparum, W2, read-out: IC50
[25] = Leishmania donovani, read-out: IC50

COc1cc(NC(C)CCCNC(=O)CC[C@H](NC(=O)[C@@H](N)CCCNC(=N)N)C(=O)O)c2nc(C(C)(C)C)ccc2c1 (stereo partly specified)
IC50 (Plasmodium falciparum [1]; [23]): 2.3 µg/mL (≈ 3.83 µM) | IC50 (Plasmodium falciparum [2]; [24]): 2 µg/mL (≈ 3.33 µM) | IC50 (Vero): Non-toxic | IC50 [3]: 96 µM | IC50 (Leishmania donovani): Not Active | IC90 (Leishmania donovani): inactive | selectivity ratio [4]: > 10.3 | selectivity ratio [5]: > 11.9 | Activity (Plasmodium berghei [6]): inactive | Activity (Plasmodium berghei [7]): inactive | Activity (Staphylococcus aureus [8]): inactive | Activity (Staphylococcus aureus [9]): inactive | Activity [10]: inactive | Activity (Escherichia coli [11]): inactive | Activity (Pseudomonas aeruginosa): inactive | Activity (Aspergillus fumigatus): inactive | IC50 (Cryptococcus neoformans): 15 µg/mL (≈ 25 µM) | MFC (Cryptococcus neoformans): 20 µg/mL (≈ 33.3 µM) | MIC (Cryptococcus neoformans): 20 µg/mL (≈ 33.3 µM) | Activity (Candida albicans [12]): inactive | Activity (Candida albicans [13]): inactive

COc1cc(NC(C)CCCNC(=O)[C@@H](CCCNC(=N)N)NC(=O)[C@H](N)CCCNC(=N)N)c2nc(C(C)(C)C)ccc2c1 (stereo partly specified)
IC50 (Plasmodium falciparum [1]): Not Active | IC50 (Plasmodium falciparum [2]): Not Active | IC50 (Vero): Non-toxic | IC50 [3]: > 1000 µM | IC90 (Leishmania donovani; Leishmania donovani): 34 µg/mL (≈ 54.2 µM) | IC50 (Leishmania donovani; [25]): 20 µg/mL (≈ 31.9 µM) | IC50 (Staphylococcus aureus [8]): 11.2 µg/mL (≈ 17.8 µM) | MBC (Staphylococcus aureus [8]): 20 µg/mL (≈ 31.9 µM) | MIC (Staphylococcus aureus [8]): 20 µg/mL (≈ 31.9 µM) | IC50 (Staphylococcus aureus [9]): 5.96 µg/mL (≈ 9.49 µM) | MBC (Staphylococcus aureus [9]): 20 µg/mL (≈ 31.9 µM) | MIC (Staphylococcus aureus [9]): 10 µg/mL (≈ 15.9 µM) | Activity [10]: inactive | Activity (Escherichia coli [11]): inactive | Activity (Pseudomonas aeruginosa): inactive | Activity (Aspergillus fumigatus): inactive | IC50 (Nakaseomyces glabratus): 12.4 µg/mL (≈ 19.8 µM) | MFC (Nakaseomyces glabratus): 20 µg/mL (≈ 31.9 µM) | MIC (Nakaseomyces glabratus): 20 µg/mL (≈ 31.9 µM) | IC50 (Cryptococcus neoformans): 3.55 µg/mL (≈ 5.65 µM) | MFC (Cryptococcus neoformans): 10 µg/mL (≈ 15.9 µM) | MIC (Cryptococcus neoformans): 10 µg/mL (≈ 15.9 µM) | IC50 (Pichia kudriavzevii [14]): 7.08 µg/mL (≈ 11.3 µM) | MFC (Pichia kudriavzevii [14]): 10 µg/mL (≈ 15.9 µM) | MIC (Pichia kudriavzevii [14]): 10 µg/mL (≈ 15.9 µM) | Activity [15]: inactive | Activity [16]: inactive | Activity (Escherichia coli [17]): inactive | Activity (Escherichia coli [18]): inactive | Activity (Candida albicans [12]): inactive | Activity (Candida albicans [13]): inactive

COc1cc(NC(C)CCCNC(=O)[C@H](CCCN)NC(=O)[C@@H](N)CCCN)c2nc(C(C)(C)C)ccc2c1 (stereo partly specified)
IC50 (Plasmodium falciparum [1]; [23]): 2.5 µg/mL (≈ 4.6 µM) | IC50 (Plasmodium falciparum [2]; [24]): 2 µg/mL (≈ 3.68 µM) | IC50 (Vero): Non-toxic | IC50 [3]: 85 µM | IC90 (Leishmania donovani): inactive | IC50 (Leishmania donovani; [25]): 20 µg/mL (≈ 36.8 µM) | selectivity ratio [4]: > 9.5 | selectivity ratio [5]: > 11.9 | Activity (Plasmodium berghei [6]): inactive | Activity (Plasmodium berghei [7]): inactive | Activity (Staphylococcus aureus [8]): inactive | Activity (Staphylococcus aureus [9]): inactive | Activity [10]: inactive | Activity (Escherichia coli [11]): inactive | Activity (Pseudomonas aeruginosa): inactive | Activity (Aspergillus fumigatus): inactive | IC50 (Cryptococcus neoformans): 3.5 µg/mL (≈ 6.44 µM) | MFC (Cryptococcus neoformans): 5 µg/mL (≈ 9.2 µM) | MIC (Cryptococcus neoformans): 5 µg/mL (≈ 9.2 µM) | Activity (Candida albicans [12]): inactive | Activity (Candida albicans [13]): inactive

COc1cc(NC(C)CCCNC(=O)[C@@H](CCCN)NC(=O)[C@H](N)CCCN)c2nc(C(C)(C)C)ccc2c1 (stereo partly specified)
IC50 (Plasmodium falciparum [1]; [23]): 4.76 µg/mL (≈ 8.75 µM) | IC50 (Plasmodium falciparum [2]; [24]): 3.3 µg/mL (≈ 6.07 µM) | IC50 (Vero): Non-toxic | IC50 [3]: 39 µM | IC90 (Leishmania donovani; Leishmania donovani): 38 µg/mL (≈ 69.9 µM) | IC50 (Leishmania donovani; [25]): 20 µg/mL (≈ 36.8 µM) | selectivity ratio [4]: > 5 | selectivity ratio [5]: > 7.21 | Activity (Staphylococcus aureus [9]): inactive | IC50 [10]: 10 µg/mL (≈ 18.4 µM) | MIC [10]: 20 µg/mL (≈ 36.8 µM) | Activity (Escherichia coli [11]): inactive | Activity (Pseudomonas aeruginosa): inactive | Activity (Aspergillus fumigatus): inactive | IC50 (Cryptococcus neoformans): 3.5 µg/mL (≈ 6.44 µM) | MFC (Cryptococcus neoformans): 5 µg/mL (≈ 9.2 µM) | MIC (Cryptococcus neoformans): 5 µg/mL (≈ 9.2 µM) | Activity (Staphylococcus aureus [19]): inactive | Activity (Staphylococcus aureus [20]): inactive | Activity [16]: inactive | Activity (Escherichia coli [17]): inactive | Activity (Escherichia coli [18]): inactive | Activity (Candida albicans [12]): inactive | Activity (Candida albicans [13]): inactive

COc1cc(NC(C)CCCNC(=O)C[C@@H](NC(=O)[C@H](N)CCCN)C(=O)O)c2nc(C(C)(C)C)ccc2c1 (stereo partly specified)
IC50 (Plasmodium falciparum [1]; [23]): 2.5 µg/mL (≈ 4.59 µM) | IC50 (Plasmodium falciparum [2]; [24]): 3.4 µg/mL (≈ 6.24 µM) | IC50 (Vero): Non-toxic | IC50 [3]: > 1000 µM | IC50 (Leishmania donovani): Not Active | IC90 (Leishmania donovani): inactive | selectivity ratio [4]: > 9.5 | selectivity ratio [5]: > 7 | Activity (Staphylococcus aureus [8]): inactive | Activity (Staphylococcus aureus [9]): inactive | Activity [10]: inactive | Activity (Escherichia coli [11]): inactive | Activity (Pseudomonas aeruginosa): inactive | Activity (Aspergillus fumigatus): inactive | IC50 (Nakaseomyces glabratus): 13.7 µg/mL (≈ 25.1 µM) | MFC (Nakaseomyces glabratus): 20 µg/mL (≈ 36.7 µM) | MIC (Nakaseomyces glabratus): 20 µg/mL (≈ 36.7 µM) | IC50 (Cryptococcus neoformans): 4.86 µg/mL (≈ 8.92 µM) | MFC (Cryptococcus neoformans): 10 µg/mL (≈ 18.4 µM) | MIC (Cryptococcus neoformans): 10 µg/mL (≈ 18.4 µM) | Activity (Candida albicans [12]): inactive | Activity (Candida albicans [13]): inactive | Activity (Pichia kudriavzevii [21]): inactive | Activity (Pichia kudriavzevii [22]): inactive
